# In PubChem BioAssay:
# Calls of active or inactive are those of the source. Unless noted, the rule behind the calls is not given here.
# Legend:
# [1] = target: Pantothenate synthetase (Mycobacterium tuberculosis (strain ATCC 25618 / H37Rv)) (UniProt P9WIL5); assay: Coupled enzyme confirmation of inhibitors against recombinant Mtb PanC (AID 375); conditions: coupled enzyme assay; at 10 µM, stronger effect = higher value;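 note: 0% = full reaction with vehicle and 100% = no enzyme background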
# [2] = Her2 expression decrease, cell viability multiplex – SKBR3 breast tumor cells, AlphaScreen, ATP viability, primary screen (AID 461;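 active = Her2 level under about 52% in both replicate screens, with viability over 70% of control, limit read from the data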;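 for Her2 level: lower value means less Her2 protein in the cells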;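 for viability: percent of carrier control wells set as 100% viability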); conditions: SKBR3 Her2 protein level, 18-24 h, measured here: SKBR3 viability, ATP luminescence, at 10 µM
# [3] = target: Receptor tyrosine-protein kinase erbB-2 (Homo sapiens) (UniProt P04626); assay: as above; conditions: 18-24 h, at 10 µM, stronger effect = lower value
# [4] = reduced viability of SK-BR-3 breast cancer cells – cell-based, 24 h, human, pilot screen (AID 572;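 active = viability at or below 10% of carrier control in both of two separate runs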;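 note: compound exposure lasted between 18 and 24 h rather than exactly 24 h; 100% = carrier-treated control wells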); conditions: SK-BR-3 viability, CellTiter-Glo luminescence, at 10 µM, stronger effect = lower value
# [5] = HUVEC growth inhibition – cell-based, human, primary screen (AID 575;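 active = viability at or below 30% in both replicate assays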;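 note: 100% = median of untreated cell wells with 0.1% DMSO on each plate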); conditions: HUVEC proliferation, CellTiter-Glo luminescence, 72 h; at 10 µM; stronger effect = lower value
# Procedure, shortened: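 Test system: primary human umbilical vein endothelial cells. Quantity: 1250 cells/well. Compound: single 10 µM dose, 0.1% DMSO, from 5x medium stock. Timing: 72 h treatment at 37 °C. Detection: ATP-based CellTiter-Glo luminescent read. Benchmarks: vehicle and MePR control wells. Format: 384-well plates coated with collagen.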
# [6] = H69AR cell proliferation blockers – human, duplicate replicates, primary screen (AID 580;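 active = viability at or under a set limit in both replicates, limit being median viability minus 3 SD, cut at about 48% in these data, passing the limit was not always enough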;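 note: 100% = mean luminescence of untreated wells and 0% = no signal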); conditions: H69AR lung tumor cells viability, ATP luminescence, 72 h; at 10 µM; stronger effect = lower value
# [7] = MRP1 drug-resistance reversers in H69AR cells – cell-based, doxorubicin co-treatment, pilot screen (AID 601;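 active = viability loss from added drug above about 55%, and viability with drug at most 40%, in both replicates, limit read from the data, passing the limit was not always enough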); conditions: CellTiter-Glo, 72 h, at 10 µM; for differential viability (reversal): stronger effect = higher value
# [8] = H69AR cells + 2 uM doxorubicin, measured here: viability with 2 uM doxorubicin, stronger effect = lower value
# [9] = H69AR cells, compound alone cytotoxicity
# Sequence of Pantothenate synthetase (Mycobacterium tuberculosis (strain ATCC 25618 / H37Rv)) (P9WIL5 whole entry, looked up): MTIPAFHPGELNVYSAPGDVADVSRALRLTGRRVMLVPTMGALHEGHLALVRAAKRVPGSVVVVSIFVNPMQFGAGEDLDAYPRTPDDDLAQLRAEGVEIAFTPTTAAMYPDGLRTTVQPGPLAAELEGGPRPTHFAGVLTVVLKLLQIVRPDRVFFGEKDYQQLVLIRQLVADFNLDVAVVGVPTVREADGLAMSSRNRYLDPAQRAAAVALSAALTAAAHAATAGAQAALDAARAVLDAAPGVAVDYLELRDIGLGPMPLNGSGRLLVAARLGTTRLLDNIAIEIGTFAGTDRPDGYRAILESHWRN
# Sequence of Receptor tyrosine-protein kinase erbB-2 (Homo sapiens) (P04626 whole entry, looked up): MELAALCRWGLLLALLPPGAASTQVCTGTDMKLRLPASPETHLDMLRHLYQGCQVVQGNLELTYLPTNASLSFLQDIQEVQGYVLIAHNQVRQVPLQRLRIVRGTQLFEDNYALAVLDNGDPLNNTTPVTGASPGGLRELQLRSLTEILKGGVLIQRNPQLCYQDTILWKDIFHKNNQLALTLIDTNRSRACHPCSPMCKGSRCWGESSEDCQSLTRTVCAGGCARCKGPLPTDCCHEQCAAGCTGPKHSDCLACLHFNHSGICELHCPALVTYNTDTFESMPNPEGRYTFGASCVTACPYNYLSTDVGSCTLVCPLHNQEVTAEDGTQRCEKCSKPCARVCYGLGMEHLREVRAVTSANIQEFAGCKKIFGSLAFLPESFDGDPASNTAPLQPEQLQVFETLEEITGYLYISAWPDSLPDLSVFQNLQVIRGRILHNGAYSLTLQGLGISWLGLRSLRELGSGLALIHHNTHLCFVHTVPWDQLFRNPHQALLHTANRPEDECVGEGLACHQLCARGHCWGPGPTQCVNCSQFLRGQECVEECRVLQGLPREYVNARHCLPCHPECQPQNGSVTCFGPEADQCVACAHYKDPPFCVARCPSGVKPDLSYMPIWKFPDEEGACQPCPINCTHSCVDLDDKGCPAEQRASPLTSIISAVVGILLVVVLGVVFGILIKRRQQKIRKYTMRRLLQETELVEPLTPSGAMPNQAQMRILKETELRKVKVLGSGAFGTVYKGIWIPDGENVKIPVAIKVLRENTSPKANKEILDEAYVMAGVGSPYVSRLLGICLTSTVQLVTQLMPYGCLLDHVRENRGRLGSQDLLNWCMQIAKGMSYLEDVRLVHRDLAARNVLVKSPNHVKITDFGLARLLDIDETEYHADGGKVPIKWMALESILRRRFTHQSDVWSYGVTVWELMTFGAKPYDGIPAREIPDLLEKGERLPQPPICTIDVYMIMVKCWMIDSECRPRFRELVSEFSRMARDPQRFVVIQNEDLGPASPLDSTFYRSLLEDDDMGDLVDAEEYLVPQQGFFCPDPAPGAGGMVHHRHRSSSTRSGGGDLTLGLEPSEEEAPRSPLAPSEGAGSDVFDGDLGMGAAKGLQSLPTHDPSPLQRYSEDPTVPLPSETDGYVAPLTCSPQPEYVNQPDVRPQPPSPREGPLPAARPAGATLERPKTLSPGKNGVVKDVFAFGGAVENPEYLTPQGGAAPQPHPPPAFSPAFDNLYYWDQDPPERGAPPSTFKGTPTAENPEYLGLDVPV
smiles,measurement,setting,value
COc1ccc(Nc2nc(-c3sc(N)nc3C)cs2)cc1,inhibition,[1],3% (inactive)
CCC(C)NCC(O)COCc1ccc(Cl)cc1 (stereo unspecified),inhibition,[1],4% (inactive)
O=C(CSc1nnc2sc3ccccc3n12)c1ccco1,inhibition,[1],0% (inactive)
COC(=O)CSC1=C(C#N)C(c2ccc(F)cc2)CC(=O)N1 (stereo unspecified),inhibition,[1],0% (inactive)
NC(N)=NC(=O)c1nc(Cl)c(N)nc1N,inhibition,[1],0% (inactive)
CCCCOCP(=O)(CCCC)COCCCC,inhibition,[1],1% (inactive)
CCOc1ccc(OCC)c(NC(=O)C2CCN(c3ncccn3)CC2)c1,inhibition,[1],0% (inactive)
Cc1cc(NC(=O)CSc2nccn2-c2ccc(F)cc2)no1,inhibition,[1],5% (inactive)
c1ccc(CNc2c3c(nc4ncnn24)CCCC3)nc1,inhibition,[1],0% (inactive)
CCCOc1ccc(OCCSc2ncccn2)cc1,inhibition,[1],0% (inactive)
Cc1cc(NC(=O)c2ccc3c(c2)C(=O)N(Cc2cccnc2)C3=O)no1,inhibition,[1],0% (inactive)
Cc1ccccc1NC(=O)C1Cc2ccccc2C(=O)O1 (stereo unspecified),inhibition,[1],0% (inactive)
COCCCn1nnnc1SCC(=O)Nc1nc(C)c(C)s1,inhibition,[1],0% (inactive)
c1ccc(CNC2=NCCC2)nc1,inhibition,[1],0% (inactive)
Cc1nnc(SCC(=O)Nc2sc3c(c2C#N)CCCC3)[nH]c1=O,inhibition,[1],0% (inactive)
Cc1onc(-c2ccccc2)c1C(=O)N1CCN(C(=O)c2ccco2)CC1,inhibition,[1],0% (inactive)
COCC(=O)N(C)c1nnc(-c2ccccn2)s1,inhibition,[1],2% (inactive)
CN1CCN(Cc2nc3c(c(=O)n(C)c(=O)n3C)n2Cc2ccccc2Cl)CC1,inhibition,[1],0% (inactive)
CCOC(=O)c1c(N)sc(C(=O)N2CCOCC2)c1C,inhibition,[1],4% (inactive)
CCOC(=O)N1CCC(n2c(=S)[nH]c3cc(OC)c(OC)cc3c2=O)CC1,inhibition,[1],2% (inactive)
Cc1ccc(CCNC(=O)C2CCC(=O)N2C2CCCC2)cc1 (stereo unspecified),inhibition,[1],0% (inactive)
Cc1ccc2nc(NCCCN3CCOCC3)c(C=NCCCN3CCOCC3)c(=O)n2c1,inhibition,[1],0% (inactive)
CCCN(CCC)C(=O)C(CCC(=O)O)NC(=O)c1ccccc1 (stereo unspecified),inhibition,[1],0% (inactive)
Cc1ccc(S(=O)(=O)N2CCOCC(=O)NCCOCCNC(=O)COCC2)cc1,inhibition,[1],0% (inactive)
CCOC(=O)c1sc(N2C(=O)C(O)=C(C(=O)c3ccco3)C2c2ccccc2)nc1C (stereo unspecified),inhibition,[1],0% (inactive)
CC1(C)CC(=O)C2=C(C1)Nc1nc(SCCN3CCOCC3)[nH]c(=O)c1C2c1cccs1 (stereo unspecified),inhibition,[1],2% (inactive)
CC(C)C(=O)Nc1cccc(NC(=O)c2cccnc2)c1,inhibition,[1],1% (inactive)
COc1cc2[nH]c(=O)n(CCCCCC(=O)N3CCN(c4ccccn4)CC3)c(=O)c2cc1OC,inhibition,[1],2% (inactive)
N#CC1=C(N)N(c2ccccc2)C2=C(C(=O)CCC2)C1c1cccs1 (stereo unspecified),inhibition,[1],0% (inactive)
CCCCSc1cc(C)nc2ncnn12,inhibition,[1],0% (inactive)
Cc1cccc(-n2ncc3c(N4CCC5(CC4)OCCO5)ncnc32)c1,inhibition,[1],7% (inactive)
C[C@@]1(CO)[C@H](O)CC[C@@]2(C)[C@H]1CC[C@H]1C[C@@H]3C[C@@]12CC[C@]3(O)CO,inhibition,[1],0% (inactive)
same,viability,[2],108%
same,Her2 level,[3],81.5% (inactive)
same,viability,[4],108% (inactive)
same,viability,[5],49.2% (inactive)
same,viability,[6],80.6% (inactive)
same,differential viability (reversal),[7]; H69AR cells + 2 uM doxorubicin,-28.1% (inactive)
same,viability,[7]; [8],109%
same,viability,[7]; [9],80.6%
COc1ccc(C(=O)N2CCCC2=O)cc1,inhibition,[1],10% (inactive)
same,viability,[2],110%
same,Her2 level,[3],94.5% (inactive)
same,viability,[4],110% (inactive)
same,viability,[5],119% (inactive)
same,viability,[6],103% (inactive)
same,differential viability (reversal),[7]; H69AR cells + 2 uM doxorubicin,13.5% (inactive)
same,viability,[7]; [8],89.1%
same,viability,[7]; [9],103%
CCCCc1nc2ccccc2n2cc3c(=O)n(C)c(=O)n(C)c3c12,inhibition,[1],0% (inactive)
CC(=O)[C@H]1CC[C@H]2[C@@H]3CC[C@H]4C[C@H](O)CC[C@]4(C)[C@H]3C(=O)C[C@]12C,inhibition,[1],0% (inactive)
same,viability,[2],112%
same,Her2 level,[3],108% (inactive)
same,viability,[4],112% (inactive)
same,viability,[5],118% (inactive)
same,viability,[6],104% (inactive)
same,differential viability (reversal),[7]; H69AR cells + 2 uM doxorubicin,12.1% (inactive)
same,viability,[7]; [8],92%
same,viability,[7]; [9],104%
COc1ccc2c(c1)c(CC(=O)O)c(C)n2C(=O)c1ccc(Cl)cc1,inhibition,[1],5% (inactive)
CN1CCN(C(=O)OC2c3nccnc3C(=O)N2c2ccc(Cl)cn2)CC1 (stereo unspecified),inhibition,[1],8% (inactive)
same,viability,[2],91.5%
same,Her2 level,[3],108% (inactive)
same,viability,[4],91.5% (inactive)
same,viability,[5],106% (inactive)
same,viability,[6],94.1% (inactive)
same,differential viability (reversal),[7]; H69AR cells + 2 uM doxorubicin,-3.97% (inactive)
same,viability,[7]; [8],98.1%
same,viability,[7]; [9],94.1%
COc1ccccc1C(=O)Nc1nc2ccc(S(C)(=O)=O)cc2s1,inhibition,[1],0% (inactive)
COc1ccc(OC)c([C@@H](O)[C@H](C)NC(C)(C)C)c1,inhibition,[1],6% (inactive)
same,viability,[2],100%
same,Her2 level,[3],120% (inactive)
same,viability,[4],100% (inactive)
same,viability,[5],92.3% (inactive)
same,viability,[6],97.5% (inactive)
same,differential viability (reversal),[7]; H69AR cells + 2 uM doxorubicin,-0.98% (inactive)
same,viability,[7]; [8],98.5%
same,viability,[7]; [9],97.5%
COc1ccc(-c2noc(COc3ccc4ccccc4c3Br)n2)cc1OC,inhibition,[1],6% (inactive)
CCn1cc(C(C)NC(=O)COc2ccc(Cl)cc2C)c(C)n1 (stereo unspecified),inhibition,[1],0% (inactive)
COc1ccc(-c2nnc(SCc3nnc(-c4ccc(Cl)cc4)o3)n2-c2ccccc2)cc1,inhibition,[1],0% (inactive)
COc1ccccc1C1N(c2ccc(F)cc2)C(=O)C2CCCN21 (stereo unspecified),inhibition,[1],0% (inactive)
O=C(CSc1nnc(Cc2ccccc2)n1C1CCCCC1)N1CCOCC1,inhibition,[1],3% (inactive)
O=C(CN(CCc1ccccc1)C(=O)CN1C(=O)COc2ccccc21)NCc1ccco1,inhibition,[1],10% (inactive)
c1ccc(Cc2nn3c(Cn4cnc5ccccc54)nnc3s2)cc1,inhibition,[1],4% (inactive)
c1ccc2c(c1)OCC(C1=NCCN1)O2 (stereo unspecified),inhibition,[1],0% (inactive)
same,viability,[2],104%
same,Her2 level,[3],108% (inactive)
same,viability,[4],104% (inactive)
same,viability,[5],108% (inactive)
same,viability,[6],81.4% (inactive)
same,differential viability (reversal),[7]; H69AR cells + 2 uM doxorubicin,9.15% (inactive)
same,viability,[7]; [8],72.2%
same,viability,[7]; [9],81.4%
CCc1nnc(NC(=O)CSc2nnc(CSc3nc(C)cc(C)n3)n2CC)s1,inhibition,[1],1% (inactive)
CCC(COC(=O)c1cc(OC)c(OC)c(OC)c1)(c1ccccc1)N(C)C (stereo unspecified),inhibition,[1],2% (inactive)
same,viability,[2],87.5%
same,Her2 level,[3],107% (inactive)
same,viability,[4],87.5% (inactive)
same,viability,[5],104% (inactive)
same,viability,[6],87.6% (inactive)
same,differential viability (reversal),[7]; H69AR cells + 2 uM doxorubicin,11.9% (inactive)
same,viability,[7]; [8],75.7%
same,viability,[7]; [9],87.6%
CCCC(=O)OCCn1c(Br)nc2c1c(=O)[nH]c(=O)n2C,inhibition,[1],7% (inactive)
